According to ChEMBL document CHEMBL1122414, “Anilides related to substituted benzamides. Potential antipsychotic activity of N-(4-amino-5-chloro-2-methoxyphenyl)-1-(phenylmethyl)-4-piperidinecarboxamide” (1983):

Columns and labels:
[1] = tested on: Mus musculus; assay: Antagonistic activity against apomorphine induced climbing in CD-1 mice, after oral administration; type: functional
In short: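 Male CD-1 mice (20–25 g), usually four groups of five, dosed orally with graded doses or vehicle 30 min before submaximal apomorphine (1 mg/kg sc). Climbing scored 10, 20 and 30 min later (modified Protais method). ED50 with 95% confidence limits by Litchfield–Wilcoxon.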

[2] = tested on: Rattus norvegicus; assay: Antagonistic activity against apomorphine induced delay in gastric emptying in Wistar rats, after subcutaneous administration; details: Stomach, sc
[3] = tested on: Rattus norvegicus; assay: Antagonism of amphetamine induced syereotyped behavior after intraperitoneal administration to CD rats; details: ip
[4] = tested on: Rattus norvegicus; assay: Evaluation of prolactin levels in Hooded Lister rats after subcutaneous administration; details: sc
[5] = tested on: Rattus norvegicus; assay: Increase in intragastric pressure after subcutaneous administration to Wistar rats; 5-50
[6] = tested on: Rattus norvegicus; assay: Evaluation of HVA levels in striatum after subcutaneous administration to Hooded Lister rats; details: sc
[7] = tested on: Rattus norvegicus; assay: Evaluation of HVA levels in limbic system in Hooded Lister rats after subcutaneous administration; details: sc
[8] = tested on: Mus musculus; assay: Antagonistic activity against apomorphine induced climbing in CD-1 mice at 2 mg/kg after oral administration; type: functional
In short: (§1)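 Male CD-1 mice (20–25 g), usually groups of five, given oral compound or vehicle 30 min before apomorphine 1 mg/kg sc. Climbing scored at 10, 20 and 30 min. Percent antagonism at the quoted dose.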

[9] = tested on: Mus musculus; assay: Percent antagonistic activity against apomorphine induced climbing in CD-1 mice at 0.5 mg/kg after oral administration; type: functional; in short: as §1
[10] = tested on: Rattus norvegicus; assay: Increase in intragastric pressure after subcutaneous administration to Wistar rats

Structure (SMILES): COc1cc(N)c(Cl)cc1NC(=O)C1CCN(Cc2ccc(OCc3ccccc3)cc2)CC1
- ED50 [1]: > 4 mg/kg

Structure (SMILES): COc1cc(N)c(Cl)cc1NC(=O)C1CCN(CC2CCCC2)CC1
- ED50 [1]: > 10 mg/kg

Structure (SMILES): COc1cc(N)c(Cl)cc1NC(=O)C1CCN(Cc2cccs2)CC1
- Inhibition [1]: 77%

Structure (SMILES): CCC(CC)CN1CCC(C(=O)Nc2cc(Cl)c(N)cc2OC)CC1
- ED50 [1]: > 10 mg/kg

Structure (SMILES): CCN1CCC(C(=O)Nc2cc(Cl)c(N)cc2OC)CC1
- ED50 [1]: > 10 mg/kg

Structure (SMILES): COc1cc(N)c(Cl)cc1NC(=O)C1CCN(Cc2ccc(C)c(C)c2)CC1
- ED50 [1]: > 8 mg/kg

Structure (SMILES): COc1cc(N)c(Cl)cc1NC(=O)C1CCN(Cc2cccc(C)c2)CC1
- ED50 [1]: 2.4 mg/kg

Structure (SMILES): COc1cc(N)c(Cl)cc1NC(=O)C1CCN(Cc2ccc(F)cc2)CC1
- ED50 [1]: 0.6 mg/kg

Structure (SMILES): COc1cc(N)c(Cl)cc1NC(=O)C1CCN(CC2CCCCC2)CC1
- ED50 [1]: 2.9 mg/kg

Structure (SMILES): COc1cc(N)c(Cl)cc1NC(=O)C1CCN(Cc2ccccc2F)CC1
- ED50 [1]: > 4 mg/kg

Structure (SMILES): COc1cc(N)c(Cl)cc1NC(=O)C1CCN(Cc2ccccc2)CC1
- ED50 [2]: > 50 mg/kg
- ED50 [3]: 0.25 mg/kg
- ED50 [4]: 0.5 mg/kg
- ED50 [5]: > 50 mg/kg
- ED50 [6]: 0.4 mg/kg
- ED50 [1]: 0.5 mg/kg
- ED50 [7]: 0.5 mg/kg

Structure (SMILES): COc1cc(N)c(Cl)cc1NC(=O)C1CCN(CC2CCC2)CC1
- ED50 [1]: > 10 mg/kg

Structure (SMILES): COc1cc(N)c(Cl)cc1NC(=O)C1CCN(Cc2ccc(Cl)cc2)CC1
- ED50 [1]: 1.2 mg/kg

Structure (SMILES): COc1cc(N)c(Cl)cc1NC(=O)C1CCN(C/C=C/c2ccccc2)CC1
- ED50 [1]: > 10 mg/kg

Structure (SMILES): CCCCN1CCC(C(=O)Nc2cc(Cl)c(N)cc2OC)CC1
- ED50 [1]: > 10 mg/kg

Structure (SMILES): CCCCCCCN1CCC(C(=O)Nc2cc(Cl)c(N)cc2OC)CC1
- ED50 [1]: > 10 mg/kg

Structure (SMILES): COc1cc(N)c(Cl)cc1NC(=O)C1CCN(CC2CC2)CC1
- ED50 [1]: > 10 mg/kg

Structure (SMILES): CCOc1ccc(CN2CCC(C(=O)Nc3cc(Cl)c(N)cc3OC)CC2)cc1
- ED50 [1]: 6.3 mg/kg

Structure (SMILES): COc1cc(N)c(Cl)cc1NC(=O)C1CCN(Cc2ccc([N+](=O)[O-])cc2)CC1
- ED50 [1]: > 4 mg/kg

Structure (SMILES): CCCN1CCC(C(=O)Nc2cc(Cl)c(N)cc2OC)CC1
- ED50 [1]: > 10 mg/kg

Structure (SMILES): COc1cc(N)c(Cl)cc1NC(=O)C1CCN(Cc2cccc(F)c2)CC1
- inhibition in vivo at 2 mg/kg [8]: 58%

Structure (SMILES): COc1cc(N)c(Cl)cc1NC(=O)C1CCN(Cc2ccccc2C)CC1
- inhibition in vivo at 2 mg/kg [8]: 77%

Structure (SMILES): COc1cc(N)c(Cl)cc1NC(=O)C1CCN(Cc2ccsc2)CC1
- ED50 [1]: 3.4 mg/kg

Structure (SMILES): COc1cc(N)c(Cl)cc1NC(=O)C1CCN(CCc2ccccc2)CC1
- ED50 [1]: > 10 mg/kg

Structure (SMILES): COc1cc(N)c(Cl)cc1NC(=O)C1CCN(C2CCCC2)CC1
- ED50 [1]: > 10 mg/kg

Structure (SMILES): COc1ccc(CN2CCC(C(=O)Nc3cc(Cl)c(N)cc3OC)CC2)cc1
- ED50 [1]: 0.9 mg/kg

Structure (SMILES): COc1cc(N)c(Cl)cc1NC(=O)C1CCN(Cc2cccc(Cl)c2)CC1
- ED50 [1]: > 4 mg/kg

Structure (SMILES): COc1cc(N)c(Cl)cc1NC(=O)C1CCN(Cc2ccc3c(c2)OCO3)CC1
- ED50 [1]: 4.3 mg/kg

Structure (SMILES): CCCCCCN1CCC(C(=O)Nc2cc(Cl)c(N)cc2OC)CC1
- ED50 [1]: > 10 mg/kg

Structure (SMILES): COc1cc(N)c(Cl)cc1NC(=O)C1CCN(CC2CCCCCC2)CC1
- ED50 [1]: > 10 mg/kg

Structure (SMILES): COc1cc(N)c(Cl)cc1NC(=O)C1CCN(Cc2ccc(C)cc2)CC1
- inhibition in vivo at 0.5 mg/kg [9]: 50%

Structure (SMILES): COc1cccc(CN2CCC(C(=O)Nc3cc(Cl)c(N)cc3OC)CC2)c1
- ED50 [1]: > 4 mg/kg

Structure (SMILES): COc1cc(N)c(Cl)cc1NC(=O)C1CCN(Cc2cccc(C#N)c2)CC1
- ED50 [1]: > 4 mg/kg

Structure (SMILES): COc1cc(N)c(Cl)cc1NC(=O)C1CCN(Cc2ccccc2Cl)CC1
- ED50 [1]: > 4 mg/kg

Structure (SMILES): CCCCCN1CCC(C(=O)Nc2cc(Cl)c(N)cc2OC)CC1
- ED50 [1]: > 10 mg/kg

Structure (SMILES): COc1cc(N)c(Cl)cc1NC(=O)C1CCN(Cc2ccc(O)cc2)CC1
- ED50 [1]: > 8 mg/kg

Structure (SMILES): COc1cc(N)c(Cl)cc1C(=O)NC1CCN(Cc2ccccc2)CC1 [CLEBOPRIDE]
- ED50 [2]: 0.11 mg/kg
- ED50 [4]: 0.14 mg/kg
- ED50 [6]: 0.1 mg/kg
- ED50 [1]: 0.7 mg/kg
- ED50 [7]: 0.2 mg/kg
- lowest active dose [10]: 1 mg/kg
